Laboratory results: PubChem BioAssay
Results filed as inconclusive are left out.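 Rule for the calls, unless noted: active = viability increase at or above a cutoff of the median across tested compounds plus 3 SD (cut at about 8.5% in these data, passing the limit was not always enough); inconclusive = some gains above the cutoff, reason not given; inactive = the rest.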

Columns and labels:
[1] = OD615 S. cerevisiae growth inhibition, permissive medium, pilot counter-assay, permissive growth control for S. cerevisiae lifespan shortening project (AID 705;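 active = growth inhibition above 25% in both replicates, a cutoff set 3 SD above the mean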); conditions: OD615, 24 h, at 10 µM, active compounds read high
How it was run: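 Material: engineered DeaD yeast; Compound: one dose 10 µM, DMSO 0.25% final; Detection: absorbance (optical density) at 615 nm; Buffer or medium: permissive raffinose/galactose medium; Timing: 24 h exposure, 30 °C.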

[2] = Restrictive medium S. cerevisiae growth inhibition, OD615, pilot screen of yeast lifespan reduction project, restrictive growth control (AID 706;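 active = growth inhibition above a set limit, 3 SD over mean compound inhibition, in both replicates, cut at about 43% in these data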;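 note: modified DeaD lifespan yeast strain shifted to restrictive glucose medium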); conditions: OD615, 48 h, at 10 µM, active compounds read high
How it was run: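 Buffer or medium: restrictive glucose medium (CSMM-D); test system: modified S. cerevisiae; doses: single dose of 10 µM compound final, 0.25% DMSO; schedule: 48 h compound exposure at 30 °C; detection: absorbance (optical density) measured at 615 nm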

[3] = viability gain of MRP-1-high H69AR cells under doxorubicin, pilot screen, MRP-1 activator project, CellTiter-Glo, duplicate (AID 807); conditions: H69AR viability with doxorubicin, CellTiter-Glo luminescence; at 10 µM; active compounds read high;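 note: compound pretreatment 18-22 h then 72 h combined with doxorubicin; 0% = doxorubicin alone and 100% = vehicle without doxorubicin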
[4] = growth suppression of beta-catenin knockout HCT116, pilot screen, human colon tumor cells (AID 823;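 active = cell viability at or below a set limit in both duplicate runs, the limit being the all-compound median minus 4 SD, cut at about 23% in these data, passing the limit was not always enough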;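 note: 0% = wells killed by 20 µM Hyamine and 100% = untreated DMSO cell wells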); conditions: CellTiter-Glo, 60 h, at 10 µM, active compounds read low
[5] = growth suppression of PTEN-deleted HCT116, pilot screen, cell-based, HCT116 clonal line, CellTiter-Glo (AID 824;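 active = viability at or below 27.92% in each of two runs, the all-compound median minus 4 SD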;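 note: 0% = 20 µM Hyamine control and 100% = vehicle cell control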); conditions: 60 h, at 10 µM, active compounds read low
[6] = inhibitors of the yeast RAM network, pilot screen, dse1pr::URA3 reporter, 5-FOA selection (AID 869;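 active = inhibition over a set limit, the all-compound mean plus 3 SD, in both replicate runs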;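 note: 0% = DMSO wells with no growth and 100% = 10 µM 1-NA-PP1 with full growth; RAM network block rescues cells from 5-FOA so hits raise OD615 growth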); conditions: S. cerevisiae dse1pr::URA3 5-FOA growth, OD615, 2 d; at 10 µM; active compounds read high; strain carries analog-sensitive mutant Cbk1 kinase
[7] = RAM signaling pathway blockade in yeast – S. cerevisiae, Pdr1DBD-CYC8 efflux-inhibited sensitized strain, primary screen (AID 1298;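 active = RAM network inhibition above 8.4% in each of two replicates, 3 SD over the compound average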;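 note: 0% = DMSO untreated cells without growth and 100% = 10 µM 1-NA-PP1 full growth; higher means more yeast growth rescued from 5-FOA killing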); conditions: S. cerevisiae cbk1-as DSE1-URA3 strain, 5-FOA growth OD615, 2 d; at 50 µM; active compounds read high

CC(=O)Nc1nc(CC(=O)c2ccccc2)cs1
inactive: growth inhibition [1] -2.4% | growth inhibition [2] -4.14% | viability increase [3] -0.56% | viability [4] 102% | viability [5] 98.9% | inhibition [6] 1.15% | RAM network inhibition [7] 0.47%

O=C(CCNS(=O)(=O)c1cccc2nonc12)NCc1cccs1
inactive: growth inhibition [1] -0.555% | growth inhibition [2] -14.2% | viability increase [3] -1.88% | viability [4] 96.3% | viability [5] 89.1% | inhibition [6] 2.46% | RAM network inhibition [7] 1.92%

COc1cc(/C=N/n2cnnc2)ccc1OCCOc1ccccc1
inactive: growth inhibition [1] 0.295% | growth inhibition [2] 1.02% | viability increase [3] -3.68% | viability [4] 104% | viability [5] 91.8% | inhibition [6] 3.07% | RAM network inhibition [7] 5.62%

Cc1sc2nc(SC(C)C)nc(N)c2c1C
inactive: growth inhibition [1] 6.53% | growth inhibition [2] 7.72% | viability increase [3] 0.28% | viability [4] 103% | viability [5] 104% | inhibition [6] 1.69% | RAM network inhibition [7] 4.8%

CCCn1cnc2cc(NCc3ccccn3)ccc21
inactive: growth inhibition [1] -5.07% | growth inhibition [2] 8.03% | viability increase [3] -2.58% | viability [4] 98.5% | viability [5] 100% | inhibition [6] 2.06% | RAM network inhibition [7] -2.3%

CCOc1ccc(C2C(C#N)=C(N)SC(N)=C2C#N)cc1OCC
inactive: growth inhibition [1] 12.6% | growth inhibition [2] -4.33% | viability increase [3] -0.77% | viability [4] 103% | viability [5] 91.5% | inhibition [6] 0.96% | RAM network inhibition [7] 7.43%

Cn1c(-n2c(CCN3C(=O)c4ccccc4C3=O)nc3ccccc3c2=O)nc2ccccc21
inactive: growth inhibition [1] 1.63% | growth inhibition [2] -2.29% | viability increase [3] -4.94% | viability [4] 68.2% | viability [5] 81.2% | inhibition [6] 0.65% | RAM network inhibition [7] 2.45%

COc1ccccc1N1CCN(C(=O)C2CCN(S(=O)(=O)c3ccccc3)CC2)CC1
inactive: growth inhibition [1] -0.075% | growth inhibition [2] 2.96% | viability increase [3] -1.42% | viability [4] 92.6% | viability [5] 95.6% | inhibition [6] 1.07% | RAM network inhibition [7] 5.76%

Cc1cc(C)nc(SCC(=O)c2ccc(O)cc2O)n1
inactive: growth inhibition [1] -0.2% | growth inhibition [2] 9.03% | viability increase [3] -3.73% | viability [4] 99.7% | viability [5] 99.4% | inhibition [6] 1.04% | RAM network inhibition [7] -1.2%

Cn1c(Cn2c(=O)sc3ccccc32)nnc1SCC(=O)N1CCCCCC1
inactive: growth inhibition [1] -15% | growth inhibition [2] -23.5% | viability increase [3] -0.71% | viability [4] 102% | viability [5] 95.2% | inhibition [6] 2.58% | RAM network inhibition [7] 1.04%

COC(=O)c1cn(C(C)C(=O)NCc2ccco2)c2ccccc12 (stereo not given)
inactive: growth inhibition [1] -16.9% | growth inhibition [2] -23.6% | viability increase [3] -0.53% | viability [4] 102% | viability [5] 102% | inhibition [6] 1.68% | RAM network inhibition [7] 2.95%

O=C(CCSCCC(=O)NCc1cccs1)NCc1cccs1
inactive: growth inhibition [1] -5.92% | growth inhibition [2] 3.44% | viability increase [3] -1.73% | viability [4] 94.5% | viability [5] 96.3% | inhibition [6] 3.47% | RAM network inhibition [7] 2.86%

Cc1ccc(N(C(C)C(=O)O)S(=O)(=O)c2c(C)[nH]c(=O)[nH]c2=O)cc1 (stereo not given)
inactive: growth inhibition [1] 1.15% | growth inhibition [2] 11.8% | viability increase [3] -0.92% | viability [4] 102% | viability [5] 94.5% | inhibition [6] 0.555% | RAM network inhibition [7] -0.47%

Cc1c(C(=O)NCC2CCCO2)sc2nc(-c3ccccc3)cn12 (stereo not given)
inactive: growth inhibition [1] 7.17% | growth inhibition [2] 8.27% | viability increase [3] 0.89% | viability [4] 109% | viability [5] 95.1% | inhibition [6] 0.15% | RAM network inhibition [7] 1.08%

Cc1ccc(NC(=O)C2CCCN(S(=O)(=O)c3ccc4c(c3)oc(=O)n4C)C2)nc1 (stereo not given)
inactive: growth inhibition [1] -7.92% | growth inhibition [2] -2.67% | viability increase [3] -0.05% | viability [4] 101% | viability [5] 101% | inhibition [6] 1.09% | RAM network inhibition [7] -2.07%
